LEDGF integ inh = blockers of LEDGF/p75-dependent integrase strand transfer – biochemical, TR-FRET, high throughput, primary screen. AID 743269, 2014. 370,000 tested, 0.64% active. TR-FRET IN-LEDGF/p75 DNA integration, Eu/Cy5. HIV-1 integrase (with human LEDGF/p75). inhibition, % at 3.7 µM;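 active = inhibition above the screen-wide mean plus 3 SD, cut at about 13% in these data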;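 also: signal is the Cy5 over europium emission ratio at 671 and 618 nm; 0% = plate median of compound wells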
TDP2 inh = human TDP2 enzyme inhibitors, primary screen, biochemical, epi absorbance, recombinant enzyme | Tyrosyl-DNA phosphodiesterase 2 (Homo sapiens), O95551 | T5PNP hydrolysis, p-nitrophenol absorbance 415 nm | inhibition, % at 12.8 µM | 370,000 tested, 0.34% active | AID 720702, 2013;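 active = inhibition above the mean of all tested compounds plus 3 SD, set per campaign, cut at about 25% in these data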;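 also: 0% = DMSO with enzyme and 100% = buffer with substrate but no TDP2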
Target sequence (O95551 whole entry, looked up): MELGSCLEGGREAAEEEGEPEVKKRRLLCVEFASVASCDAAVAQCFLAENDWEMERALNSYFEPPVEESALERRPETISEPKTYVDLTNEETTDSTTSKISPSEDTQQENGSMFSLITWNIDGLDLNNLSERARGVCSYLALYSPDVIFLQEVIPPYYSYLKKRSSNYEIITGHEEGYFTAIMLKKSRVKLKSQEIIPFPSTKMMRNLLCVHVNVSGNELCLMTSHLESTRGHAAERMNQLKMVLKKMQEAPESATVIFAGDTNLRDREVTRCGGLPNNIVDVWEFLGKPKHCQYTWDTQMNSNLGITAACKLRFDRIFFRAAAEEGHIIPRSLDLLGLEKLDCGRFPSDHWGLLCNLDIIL
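Evaluation: % inhibition relative to enzyme-containing and enzyme-free wells. Material: recombinant human TDP2. Benchmarks: enzyme-free and DMSO wells. Timing: enzyme reaction with compound for 2 h at 37 °C. Compound dosing: 12.8 µM only. Measured by: p-Nitrophenol epi absorbance. Reagent: T5PNP substrate at 5 mM, a TopII-DNA adduct mimic. Replication: single well per compound.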
MBD2 inh = inhibitors of MBD2 binding to methylated DNA, primary screen, biochemical, TR-FRET, DNA-binding domain, human | MBD2 binding to methylated oligonucleotide | inhibition, % at 4.4 µM | 370,000 tested, 0.31% active | AID 686964, 2013; in the data active = inhibition above about 13%
UHRF1 MBD2 ctr = UHRF1 methylated DNA binding inhibitors, primary screen, counter-screen for MBD2 inhibitor project, biochemical, TR-FRET, human UHRF1, single concentration; E3 ubiquitin-protein ligase UHRF1 (Homo sapiens), Q96T88; UHRF1 binding to methylated oligo; inhibition, % at 4.4 µM; 370,000 tested, 0.75% active; AID 687016, 2013; in the data active = inhibition above about 21%;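 also: UHRF1 SRA domain binding a hemimethylated CpG hairpin DNA probe; 0% = median of test compound wells and 100% = reference inhibitor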
* hit, by the source's call. Rows were chosen to be rich in hits. Some 1.6% of all compounds tested hit in one or more screens of this group.

For COC1=C(Br)C(=O)c2ncccc2C1=O the results were LEDGF integ inh 14.9*, TDP2 inh 94.2*, MBD2 inh -9.7 and UHRF1 MBD2 ctr 10.5.
CCCNS(=O)(=O)c1ccc(OCC(=O)Nc2ccc3c(c2)OCCO3)c(C)c1 was read as LEDGF integ inh 1.3, TDP2 inh 2.8, MBD2 inh -1.0 and UHRF1 MBD2 ctr -1.1.
For CCOc1cccc(=O)c2c(C)n(CC(=O)c3ccccc3)c(C)c12 the results were LEDGF integ inh 8.0, TDP2 inh 12.6, MBD2 inh -2.1 and UHRF1 MBD2 ctr -4.1.
Screening COc1ccc(C23CC4CC(CC(C4)C2)C3)cc1C(=O)NCCN(C)C returned LEDGF integ inh 0.4, TDP2 inh 5.8, MBD2 inh -0.4 and UHRF1 MBD2 ctr 0.4.
For Cc1ccc(C)c(S(=O)(=O)Nc2ccc3oc(C)c(C(=O)O)c3c2)c1 the results were LEDGF integ inh 8.6, TDP2 inh 2.7, MBD2 inh 2.3 and UHRF1 MBD2 ctr 23.7*.
For Cc1ccc2cc(CN(C)S(C)(=O)=O)c(=O)[nH]c2c1 the results were LEDGF integ inh 4.3, TDP2 inh -18.8, MBD2 inh -2.3 and UHRF1 MBD2 ctr 35.2*.
`Cc1ccc(OCC(C)CN2CCC(C(O)(c3ccccc3)c3ccccc3)CC2)cc1` (configuration not stated) gave LEDGF integ inh -2.4, TDP2 inh -5.0, MBD2 inh 0.0 and UHRF1 MBD2 ctr 0.4.
CC(=NCCc1ccccc1)C1=C(O)CCC1=O was read as LEDGF integ inh -1.3, TDP2 inh -2.8, MBD2 inh 3.0 and UHRF1 MBD2 ctr 45.0*.
For C/C(=N\NC(=O)CNC(=O)c1ccco1)c1ccc(Br)cc1 the results were LEDGF integ inh 0.7, TDP2 inh 13.1, MBD2 inh -4.2 and UHRF1 MBD2 ctr -0.8.
For Cc1cc(C)n(CCCNC(=O)CCNS(=O)(=O)c2ccccc2C(F)(F)F)n1 the results were LEDGF integ inh 1.4, TDP2 inh -2.1, MBD2 inh -1.0 and UHRF1 MBD2 ctr 23.8*.
For Cc1c(NC(=O)/C=C/c2cn(-c3ccccc3)nc2-c2ccc(F)cc2)c(=O)n(-c2ccccc2)n1C the results were LEDGF integ inh 3.5, TDP2 inh -9.6, MBD2 inh -3.5 and UHRF1 MBD2 ctr 47.2*.
`O=C(COC(=O)c1ccccc1Nc1ccccc1)NCc1ccco1` gave LEDGF integ inh -2.9, TDP2 inh 0.5, MBD2 inh -1.1 and UHRF1 MBD2 ctr 20.9*.
For O=C(Nc1nccs1)C1CCCN1S(=O)(=O)c1ccc(Cl)cc1 (configuration not stated) the results were LEDGF integ inh -1.2, TDP2 inh 5.1, MBD2 inh 3.0 and UHRF1 MBD2 ctr 25.4*.
Cn1cccc1C(C(=O)NC1CCCCC1)N(C(=O)Cc1cccs1)C1CC1 (configuration not stated) was read as LEDGF integ inh -1.1, TDP2 inh -3.8, MBD2 inh 1.1 and UHRF1 MBD2 ctr 37.1*.
C/C=C(\C)C(=O)Nc1cccc(C2=NOC3(C2)C[C@H](C(N)=O)N(C(=O)c2cc([N+](=O)[O-])cc([N+](=O)[O-])c2)C3)c1 (some centres not stated) was read as LEDGF integ inh -1.2, TDP2 inh 9.5, MBD2 inh -3.3 and UHRF1 MBD2 ctr -2.2.
CCCCCCn1c(=O)n2n(c1=O)[C@@H]1CN(S(=O)(=O)c3ccc(C)cc3)C[C@]1(O)[C@@H](OC(=O)NC1CCCC1)C2 was read as LEDGF integ inh 1.7, TDP2 inh -11.8, MBD2 inh 7.7 and UHRF1 MBD2 ctr 9.8.
Screening O=C(NCCN1CCCCC1)Nc1ccc(F)cc1F returned LEDGF integ inh -5.1, TDP2 inh 3.8, MBD2 inh -4.1 and UHRF1 MBD2 ctr 22.7*.
`O=C(NCc1cc(Cl)cc(Cl)c1)c1ccc2nc(COCCO)[nH]c2c1` gave LEDGF integ inh 0.0, TDP2 inh 7.5, MBD2 inh 1.1 and UHRF1 MBD2 ctr 21.1*.
Screening Cc1ccc2c(c1)C(CS(=O)(=O)NCc1ccccc1)NC2 (configuration not stated) returned LEDGF integ inh -4.6, TDP2 inh -8.5, MBD2 inh -2.1 and UHRF1 MBD2 ctr -3.9.
Screening CCCCc1cccc2[nH]cc(C)c12 returned LEDGF integ inh 0.4, TDP2 inh 4.1, MBD2 inh 4.1 and UHRF1 MBD2 ctr 2.5.
For O=C(c1c[nH]c2ccc(F)cc2c1=O)N1CCCCCC1 the results were LEDGF integ inh 2.0, TDP2 inh 7.1, MBD2 inh 4.4 and UHRF1 MBD2 ctr -3.0.
`O=C(NCc1cccnc1)C(=O)N/N=C/c1ccc([N+](=O)[O-])cc1` gave LEDGF integ inh -4.2, TDP2 inh 2.5, MBD2 inh -0.3 and UHRF1 MBD2 ctr 2.6.
For CCC(=O)N1CCc2cc(Br)c(S(=O)(=O)N3CCCC(C(=O)NC(C)(C)C)C3)cc21 (configuration not stated) the results were LEDGF integ inh -0.3, TDP2 inh -11.3, MBD2 inh 5.1 and UHRF1 MBD2 ctr 0.8.
`N=C1/C(=C/c2ccc(OCc3ccccc3F)cc2)C(=O)N=C2SC(CC(=O)N3CCOCC3)=NN12` gave LEDGF integ inh -0.4, TDP2 inh -4.2, MBD2 inh 12.8 and UHRF1 MBD2 ctr 23.2*.
`Cc1ccc(Cn2cc(CN3CC(N4CCN(CCN(C)C)CC4)CS3(=O)=O)nn2)cc1` (configuration not stated) gave LEDGF integ inh -1.3, TDP2 inh -8.7, MBD2 inh 7.4 and UHRF1 MBD2 ctr 18.4.
Screening O=C(Nc1ccccc1F)C1CCN(C(=O)NCc2ccccc2)CC1 returned LEDGF integ inh 3.1, TDP2 inh 21.8, MBD2 inh 2.7 and UHRF1 MBD2 ctr 24.3*.
`c1ccc(Cn2c(SCC3CCCCC3)nnc2-c2cccnc2)cc1` gave LEDGF integ inh -0.9, TDP2 inh 6.5, MBD2 inh -3.9 and UHRF1 MBD2 ctr -0.5.
For CC(=O)N1CCCN(C(=O)CCn2nnc3ccccc32)CC1 the results were LEDGF integ inh 0.0, TDP2 inh 3.9, MBD2 inh -1.5 and UHRF1 MBD2 ctr 90.9*.
Nc1ccc2nc(SCc3ccccc3F)sc2c1 was read as LEDGF integ inh -0.5, TDP2 inh 13.6, MBD2 inh -1.2 and UHRF1 MBD2 ctr 22.8*.
`O=C1[C@@H]2Cc3c([nH]c4ccccc34)CN2C(=O)CN1CCO` gave LEDGF integ inh -2.6, TDP2 inh 2.5, MBD2 inh -0.4 and UHRF1 MBD2 ctr 0.2.
CCCCCCCCN1C(=O)N2Cc3cc(OC)ccc3C2CS1(=O)=O (configuration not stated) was read as LEDGF integ inh 2.2, TDP2 inh 6.1, MBD2 inh -3.3 and UHRF1 MBD2 ctr 0.9.
COCc1ccc(C(=O)N2CCCC(Nc3ccc4c(c3)OCCO4)C2)o1 (configuration not stated) was read as LEDGF integ inh 7.6, TDP2 inh 22.8, MBD2 inh 9.7 and UHRF1 MBD2 ctr 20.8*.
Screening Cc1ccc(-c2n[nH]c(=S)c3ccccc23)cc1 returned LEDGF integ inh -3.9, TDP2 inh -3.8, MBD2 inh 6.3 and UHRF1 MBD2 ctr 40.1*.

Screening results: PubChem BioAssay, The Scripps Research Institute Molecular Screening Center
